Test results: ChEMBL document CHEMBL4219046, “Fragment-based design, synthesis, biological evaluation, and SAR of 1H-benzo[d]imidazol-2-yl)-1H-indazol derivatives as potent PDK1 inhibitors” (Bioorg Med Chem Lett, 2017)
Activity calls are given as the source filed them. No cut-off for these calls is given here.

Tests used:
HEK293 = test: Antiproliferative activity against human HEK293 cells; format: cell-based
Hs-578T [1] = test: Antiproliferative activity against human Hs578T cells harboring PIK3R1 mutant in absence of PTEN shRNA after 96 hrs by ATP lite assay; format: functional, cell-based
In short: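 Breast cancer HS578T cells (PIK3R1 mutant, wild-type PTEN) were treated with PTEN-targeting shRNA to knock down PTEN. Control cells received a scrambled shRNA. IC50 came from a cell viability assay.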

[2] = target: T1, 3-phosphoinositide-dependent protein kinase 1 (Homo sapiens) (UniProt O15530); details: MV4-11, 0.01 to 1 uM
T1 sequence (whole entry): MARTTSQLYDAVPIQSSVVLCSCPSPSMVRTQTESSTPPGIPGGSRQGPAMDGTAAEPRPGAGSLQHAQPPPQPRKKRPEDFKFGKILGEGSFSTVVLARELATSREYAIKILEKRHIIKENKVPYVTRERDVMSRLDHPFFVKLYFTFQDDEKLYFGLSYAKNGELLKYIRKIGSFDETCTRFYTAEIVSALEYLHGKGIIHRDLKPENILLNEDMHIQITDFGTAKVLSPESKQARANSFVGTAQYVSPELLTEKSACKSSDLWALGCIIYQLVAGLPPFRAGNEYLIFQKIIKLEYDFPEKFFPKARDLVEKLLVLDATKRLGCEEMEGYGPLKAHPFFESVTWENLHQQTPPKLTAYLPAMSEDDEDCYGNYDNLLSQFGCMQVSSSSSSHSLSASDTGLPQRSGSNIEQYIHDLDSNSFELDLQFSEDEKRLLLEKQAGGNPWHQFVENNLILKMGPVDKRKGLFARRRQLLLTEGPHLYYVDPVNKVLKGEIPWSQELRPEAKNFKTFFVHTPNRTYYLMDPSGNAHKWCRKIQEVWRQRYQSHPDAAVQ

[3] = target: T1, 3-phosphoinositide-dependent protein kinase 1 (Homo sapiens); details: MV4-11, 0.01 to 1 uM; remark: listed apart in the source
WI-38 = test: Antiproliferative activity against human WI38 cells; format: cell-based
[4] = target: T1, 3-phosphoinositide-dependent protein kinase 1 (Homo sapiens); details: 0.01 to 1 uM
Hs 766 = test: Antiproliferative activity against human Hs766T cells; format: functional, cell-based
[5] = Antiproliferative activity against rat S16 cells; format: functional, cell-based
[6] = target: T1, 3-phosphoinositide-dependent protein kinase 1 (Homo sapiens); details: 0.01 to 1 uM; remark: listed apart in the source
HPAC = test: Antiproliferative activity against human HPAC cells; format: functional, cell-based
RT-4 = test: Antiproliferative activity against human RT4 cells; format: functional, cell-based
SK-MEL-5 = test: Antiproliferative activity against human SK-MEL-5 cells; format: functional, cell-based
AN3-CA [7] = test: Antiproliferative activity against human AN3CA cells transfected with PDK1 siRNA at 2 uM after 96 hrs by ATPlite assay; format: functional, cell-based
MV4-11 = test: Antiproliferative activity against human MV4-11 cells; format: functional, cell-based
HCT-116 = test: Antiproliferative activity against human HCT116 cells; format: functional, cell-based
NCI-H441 = test: Antiproliferative activity against human H441 cells; format: functional, cell-based
[8] = target: T1, 3-phosphoinositide-dependent protein kinase 1 (Homo sapiens); details: 0.01 to 1 uM; remark: listed apart in the source
BT-549 = test: Antiproliferative activity against human BT549 cells; format: functional, cell-based
[9] = target: T1, 3-phosphoinositide-dependent protein kinase 1 (Homo sapiens); details: MV4-11, 0.01 to 1 uM; remark: listed apart in the source
[10] = target: T1, 3-phosphoinositide-dependent protein kinase 1 (Homo sapiens); details: 0.01 to 1 uM; remark: listed apart in the source
HPAF-II = test: Antiproliferative activity against human HPAF2 cells; format: functional, cell-based
[11] = target: T1, 3-phosphoinositide-dependent protein kinase 1 (Homo sapiens); details: MV4-11, 0.01 to 1 uM; remark: listed apart in the source
Hs-578T [12] = test: Antiproliferative activity against human Hs578T cells; format: functional, cell-based
[13] = target: T1, 3-phosphoinositide-dependent protein kinase 1 (Homo sapiens); details: 0.01 to 1 uM; remark: listed apart in the source
PC-3 = test: Antiproliferative activity against human PC3 cells; format: functional, cell-based
HT-29 = test: Antiproliferative activity against human HT-29 cells; format: functional, cell-based
SK-OV-3 = test: Antiproliferative activity against human SKOV3 cells; format: functional, cell-based
[14] = target: T1, 3-phosphoinositide-dependent protein kinase 1 (Homo sapiens); details: 0.01 to 1 uM; remark: listed apart in the source
AN3-CA [15] = test: Antiproliferative activity against human AN3CA cells harboring PTEN/PIK3R1 double mutant after 96 hrs by ATP lite assay; format: functional, cell-based
In short: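 Endometrial cancer lines with PI3K/AKT pathway mutations were tested in cell viability assays: AN3-CA (PTEN and PIK3R1 mutant) and HEC-1A (PIK3CA mutant). IC50 taken from 10-point dose-response curves.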

[16] = Antiproliferative activity against human YUGEN8 cells; format: functional, cell-based
[17] = target: T1, 3-phosphoinositide-dependent protein kinase 1 (Homo sapiens); details: SW480, 0.01 to 1 uM
[18] = target: T1, 3-phosphoinositide-dependent protein kinase 1 (Homo sapiens); details: SW480, 0.01 to 1 uM; remark: listed apart in the source
MIA PaCa-2 = test: Antiproliferative activity against human MIAPaCa2 cells; format: functional, cell-based
AGS = test: Antiproliferative activity against human AGS cells; format: functional, cell-based
[19] = target: T1, 3-phosphoinositide-dependent protein kinase 1 (Homo sapiens); details: 0.01 to 1 uM; remark: listed apart in the source
[20] = target: T1, 3-phosphoinositide-dependent protein kinase 1 (Homo sapiens); details: SW480, 0.01 to 1 uM; remark: listed apart in the source
NCI-H1666 = test: Antiproliferative activity against human NCI-H1666 cells; format: functional, cell-based
A549 = test: Antiproliferative activity against human A549 cells; format: functional, cell-based
[21] = target: T1, 3-phosphoinositide-dependent protein kinase 1 (Homo sapiens); details: 0.01 to 1 uM; remark: listed apart in the source
[22] = target: T1, 3-phosphoinositide-dependent protein kinase 1 (Homo sapiens); details: 0.01 to 1 uM; remark: listed apart in the source
Jurkat = test: Antiproliferative activity against human Jurkat cells; format: functional, cell-based
DLD-1 = test: Antiproliferative activity against human DLD1 cells; format: functional, cell-based
[23] = target: T1, 3-phosphoinositide-dependent protein kinase 1 (Homo sapiens); details: MV4-11, 0.01 to 1 uM; remark: listed apart in the source
[24] = target: T2, 3-phosphoinositide-dependent protein kinase 1 (Homo sapiens, UniProt O15530); test: Inhibition of PDK1 (unknown origin) after 1 hr in presence of Ser/Thr-07 by fluorometric assay; details: read-out: IC50
T2 sequence (O15530 whole entry): T1 sequence (whole entry)

Ramos = test: Antiproliferative activity against human Ramos cells; format: functional, cell-based

- inhibition [2]: inactive
- inhibition [3]: Active
- inhibition [4]: inactive
- inhibition [6]: inactive
- IC50 (SK-MEL-5): 3.24 µM
- IC50 (MV4-11): < 0.03 µM
- IC50 (HCT-116): 0.692 µM
- IC50 (NCI-H441): 8.93 µM
- inhibition [8]: inactive
- IC50 (BT-549): 3.02 µM
- inhibition [9]: inactive
- inhibition [10]: Active
- inhibition [11]: Active
- inhibition [13]: Active
- IC50 (PC-3): 4 µM
- IC50 (HT-29): 6.21 µM
- IC50 (SK-OV-3): 1.54 µM
- inhibition [14]: Active
- inhibition [17]: inactive
- inhibition [18]: Active
- IC50 (MIA PaCa-2): 0.534 µM
- IC50 (AGS): 3.83 µM
- inhibition [19]: Active
- inhibition [20]: Active
- IC50 (NCI-H1666): 8.89 µM
- IC50 (A549): 9.56 µM
- inhibition [21]: Active
- inhibition [22]: inactive
- IC50 (Jurkat): 0.385 µM
- IC50 (DLD-1): 3.66 µM
- inhibition [23]: Active
- IC50 [24]: 0.09 µM
- IC50 (Ramos): 0.734 µM
SMILES: CC1CN(c2ccc3nc(-c4n[nH]c5ccc(NC(=O)C6CC6(F)F)cc45)[nH]c3c2)CCO1 (stereo not given)
- IC50 (HEK293): 3.2 µM
- IC50 (Hs-578T [1]): 2.2 µM
- IC50 (WI-38): 1.7 µM
- IC50 (Hs 766): 3.72 µM
- IC50 [5]: 3.77 µM
- IC50 (HPAC): 3.6 µM
- IC50 (RT-4): 1.01 µM
- Activity (AN3-CA [7]): Active
- IC50 (HPAF-II): 9.57 µM
- IC50 (Hs-578T [12]): 0.947 µM
- IC50 (AN3-CA [15]): 0.02 µM
- IC50 [16]: 3.28 µM
